Assay outcomes deposited in PubChem by several laboratories.
core dimer inh = inhibitors of HCV core protein dimerization, primary screen, biochemical, TR-FRET, high-throughput. inhibition, % at 5 µM. AID 1899, 2009. TR-FRET GST/Flag-core106 dimerization, 1536-well. 0.33% of 300,000 active;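 active = inhibition above the mean of all tested compounds plus 3 SD, set per screening campaign, cut at about 45% in these data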
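Material: GST/Flag-tagged HCV core106 proteins. Incubation: 4 h, 22.5 °C incubation. Read-out basis: inhibition (%) from 671 over 617 nm ratio. Measured by: TR-FRET, excitation 340 nm, emission 617 and 671 nm.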
EBNA-1 inh = EBNA-1 DNA-binding inhibitors, primary screen, biochemical, fluorescence polarization | AID 1950, 2009 | inhibition, % at 14.8 µM | 0.34% of 300,000 active; in the data active = inhibition above about 28%
UBC9 SUMO inh = inhibitors of in vitro SUMOylation cascade, primary screen, biochemical, HTRF, uHTS. SUMO-conjugating enzyme UBC9 (Homo sapiens), P63279. HTRF SUMOylation assay, SAE1/SAE2 + UBC9. inhibition, % at 35 µM. 0.36% of 290,000 active; in the data active = inhibition above about 50%, passing the limit was not always enough
Target sequence (P63279 whole entry, looked up): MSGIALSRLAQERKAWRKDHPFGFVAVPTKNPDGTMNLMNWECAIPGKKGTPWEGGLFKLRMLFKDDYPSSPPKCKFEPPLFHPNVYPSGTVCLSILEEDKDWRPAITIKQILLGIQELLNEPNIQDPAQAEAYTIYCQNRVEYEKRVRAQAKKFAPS
ZTA counter = blocks Epstein-Barr virus ZTA, an EBNA-1 counter-screen. P03206. AID 2234. ZTA-DNA binding, fluorescence polarization. 0.15% of 320,000 active. inhibition, % at 11 µM; in the data active = inhibition above about 33%
Target sequence (P03206 whole entry, looked up): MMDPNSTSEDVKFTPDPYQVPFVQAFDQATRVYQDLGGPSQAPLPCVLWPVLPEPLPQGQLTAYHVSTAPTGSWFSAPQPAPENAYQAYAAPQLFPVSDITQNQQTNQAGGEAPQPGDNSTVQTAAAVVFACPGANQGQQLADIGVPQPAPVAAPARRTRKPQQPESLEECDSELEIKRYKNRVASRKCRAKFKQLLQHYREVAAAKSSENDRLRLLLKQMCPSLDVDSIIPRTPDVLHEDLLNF
HCV NS3 hel inh = inhibitors of HCV NS3 helicase, primary screen, biochemical, Cy5 molecular beacon fluorescence | NS3 helicase DNA unwinding | inhibition, % at 10.9 µM | 0.56% of 290,000 active;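 active = inhibition above the mean of all tested compounds plus 3 SD, set per campaign, cut at about 35% in these data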
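Test system: hepatitis C virus NS3 helicase domain fragment enzyme. Also added: annealed dual-labelled DNA beacon duplex, ATP-started. Timing: 60 min unwinding reaction at 25 °C after ATP addition. Technique: Cy5 fluorescence. Measure: % inhibition of unwinding.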
EBNA-1 confirm = EBNA-1 DNA-binding inhibitors, retest, confirmation, biochemical, fluorescence polarization, triplicate; shares compounds with EBNA-1 inh; Recombinant EBNA-1 DBD, Cy5-DNA fluorescence polarization; inhibition, % at 14.8 µM; 35% of 830 active; AID 2292, 2010;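 active = mean inhibition across replicates above a set limit taken from the earlier primary screen, cut at about 28% in these data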
ZTA counter trip = EBV Zta DNA binding inhibitors, counter-screen for EBNA-1 inhibitor project, biochemical, fluorescence polarization, triplicate; shares compounds with EBNA-1 inh; Zta-ZRE DNA binding, Cy5 fluorescence polarization; inhibition, % at 11.1 µM; 830 tested, under 10 active; AID 2328, 2010;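 active = mean inhibition over triplicates above a set limit taken from the primary EBNA-1 screen, cut at about 37% in these data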;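 also: purified full length Zta protein with Cy5 labeled ZRE DNA probe; inhibitors lower polarization by freeing the labeled DNA probe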
Each line names hits and unclear results; the compound was inactive in the other large screens (follow-up assays come after a bar, where shown). Rows were chosen to be rich in hits. Some 1.4% of all compounds tested hit in one or more screens of this group.

Cc1ccc(S(=O)(=O)NCC2CCC(C(=O)NC3CCCCC3)CC2)cc1 (stereo not drawn)	EBNA-1 inh 49 | EBNA-1 confirm 39 | ZTA counter trip inactive
CCOP(=O)(c1ccccc1)C(O)c1ccc(F)cc1 (stereo not drawn)	EBNA-1 inh 103.0 | EBNA-1 confirm inactive | ZTA counter trip inactive
O=C(Cn1c(=O)oc2ccccc21)Nc1cccc(Cl)c1	none
CCOC(=O)C1CCN(Cc2ccc(Cl)c(Cl)c2)CC1	EBNA-1 inh 45.5 | EBNA-1 confirm inactive | ZTA counter trip inactive
COC(=O)[C@]1(CC(C)C)N[C@H](c2ccc(-c3ccc(F)cc3)c(OC)c2)[C@@H]2C(=O)N(C)C(=O)[C@@H]21	none (no result: UBC9 SUMO inh, HCV NS3 hel inh)
O=C(CCSc1nc2ccccc2s1)N/N=C/c1c(O)ccc2ccccc12	EBNA-1 inh 48 | EBNA-1 confirm inactive | ZTA counter trip inactive
COC(=O)c1cc(NC(=O)Cn2c(=O)oc3ccccc32)cc(C(=O)OC)c1	EBNA-1 inh 65 | EBNA-1 confirm 38 | ZTA counter trip inactive
Cc1cccc(N2CCN(C3=NC(=O)C(=C4CCCCC4)S3)CC2)c1	none
CCOc1ccc(N=C2NC(=O)C(CC(=O)Nc3ccc(OC)cc3)S2)cc1 (stereo not drawn)	EBNA-1 inh 33.3 | EBNA-1 confirm 28.9 | ZTA counter trip inactive
COc1ccc(/C=C2/NC(=O)N(CC(=O)Nc3cccc(C)c3)C2=O)cc1O	EBNA-1 inh 56 | EBNA-1 confirm 76 | ZTA counter trip inactive
O=C1N=C(N2CCN(c3ccccc3)CC2)S/C1=C\c1cn[nH]c1-c1ccccc1	EBNA-1 inh 138.2 | EBNA-1 confirm 33.8 | ZTA counter trip inactive
COc1cc(C(=O)Nc2nnc(Cc3ccccc3)s2)cc(OC)c1OC	none (no result: core dimer inh, EBNA-1 inh, ZTA counter)
Cc1cccc(-c2noc(CCC(=O)Nc3ccc(C(N)=O)cc3)n2)c1	EBNA-1 inh 76 | EBNA-1 confirm 39 | ZTA counter trip inactive
COc1ccc(-n2nc(C(=O)NCC(=O)Nc3cccc(Cl)c3)c3ccccc3c2=O)cc1	none
Cc1nccn1CCOc1ccccc1Cl	none (no result: core dimer inh, EBNA-1 inh, ZTA counter)
CCn1c(COc2ccccc2C)nnc1SCC(=O)Nc1ccc2c(c1)OCCO2	none (no result: core dimer inh, EBNA-1 inh, ZTA counter)
O=C(c1cccc(-c2ccc(O)cc2)c1)N1CCN(c2ccc(F)cc2)CC1	EBNA-1 inh 40 | EBNA-1 confirm inactive | ZTA counter trip inactive
Cc1ccccc1C(=O)Nc1nc2c(C)csc2c(=O)s1	EBNA-1 inh 54.7 | EBNA-1 confirm inactive | ZTA counter trip inactive
O=C(CSc1nc2[nH]ncc2c(=O)n1-c1ccccc1)c1ccc2c(c1)OCCO2	none
CCn1c(Cc2ccccc2)nnc1SCC(=O)Nc1ccc2c(c1)OCCO2	EBNA-1 inh 29 | EBNA-1 confirm inactive | ZTA counter trip inactive
O=C(O)c1ccc(N/N=C/c2ccc(-c3cccc(Cl)c3)o2)cc1	none
CCOc1ccc(NC(=O)c2ccc(C#CC(C)(C)O)cc2)cc1	EBNA-1 inh 30 | EBNA-1 confirm inactive | ZTA counter trip inactive
CCN(CC)c1ccc(N)cc1	none (no result: core dimer inh, EBNA-1 inh, UBC9 SUMO inh, HCV NS3 hel inh)
Cc1cc(C)c2oc(-c3ccc(C)c(NC(=S)NC(=O)c4cccs4)c3)nc2c1	none
COc1ccc(NC(=O)c2ccccc2NC(=O)CN2CCCCCC2)cc1	none (no result: core dimer inh, EBNA-1 inh, UBC9 SUMO inh, HCV NS3 hel inh)
Cc1ccc(-c2csc(NC(=O)COC(=O)c3cccc(S(=O)(=O)N4CCOCC4)c3)n2)cc1	EBNA-1 inh 98 | EBNA-1 confirm inactive | ZTA counter trip inactive
Cc1ccc(C2C(C#N)=C(N)Oc3cc(N)ccc32)cc1 (stereo not drawn)	none
CCn1c(NC(=O)c2cccc(Cn3cc(Cl)cn3)c2)nc2ccccc21	none
COc1ccc(C2=NS(=O)(=O)N(C)C(C(=O)NCc3ccccn3)=C2)cc1OC	none
COc1ccc(C(=O)Nc2ccc(NC(=O)c3ccccc3)cc2)cc1S(=O)(=O)N1CCOCC1	none
Cc1ccc2c(c1)N(CC(=O)NC1CCC(C)CC1)C(=O)c1cccnc1O2 (stereo not drawn)	none
O=C(Nc1ccc2c(c1)oc1ccccc12)c1ccc2c(c1)OCO2	none
Cc1cc(NCCO)c2ccccc2n1	none
O=C(CCCn1cncn1)N1CCCC(Nc2ccc(F)cc2)C1 (stereo not drawn)	none (no result: core dimer inh, EBNA-1 inh, ZTA counter)
CC(=O)Nc1ccc(NC(=O)C(C)OC(=O)c2oc3ccccc3c2C)cc1 (stereo not drawn)	EBNA-1 inh 79.7 (no result: UBC9 SUMO inh, HCV NS3 hel inh) | EBNA-1 confirm 117.8 | ZTA counter trip inactive
COc1ccc(-n2c(SCC(=O)NCC3CCCO3)nc3c([nH]c4ccccc43)c2=O)cc1 (stereo not drawn)	EBNA-1 inh 110 | EBNA-1 confirm 123 | ZTA counter trip inactive
COc1ccc2oc(C(=O)OCC(=O)Nc3ccc(NC(C)=O)cc3)c(C)c2c1	EBNA-1 inh 119.9 (no result: UBC9 SUMO inh, HCV NS3 hel inh) | EBNA-1 confirm 166.8 | ZTA counter trip inactive
Cc1ccc(Cl)cc1NC(=O)Cn1c(C)csc1=O	none (no result: core dimer inh, EBNA-1 inh, UBC9 SUMO inh, HCV NS3 hel inh)
CCc1nc(N[C@@H](Cc2c[nH]c3ccccc23)C(=O)O)c2oc3ccccc3c2n1	none
CC(C)c1cc(=O)oc2c3c4c(cc12)CCCN4CCC3	none
N#Cc1ccccc1OCC(=O)Nc1c(C(=O)C2CC2)oc2ccccc12	EBNA-1 inh 30 | EBNA-1 confirm 92 | ZTA counter trip inactive
CCCN(CC(=O)Nc1ccccc1OC)C(=O)C1=COCCO1	none (no result: core dimer inh, EBNA-1 inh, UBC9 SUMO inh, HCV NS3 hel inh)
O=C(CSc1nnc(-c2ccco2)n1Cc1ccccc1)NCc1ccccc1	none
COc1ccc2oc(C(=O)OCC(=O)Nc3cc(S(=O)(=O)N4CCOCC4)ccc3C)c(C)c2c1	EBNA-1 inh 62.4 (no result: UBC9 SUMO inh, HCV NS3 hel inh) | EBNA-1 confirm 106.7 | ZTA counter trip inactive
O=S(=O)(NCCOc1ccccc1)c1ccc2ccccc2c1	EBNA-1 inh 31 | EBNA-1 confirm inactive | ZTA counter trip inactive
COc1ccc(N2CCN(C(=O)COC(=O)c3ccc(-n4nc(C)cc4C)cc3)CC2)cc1	none (no result: core dimer inh, EBNA-1 inh, UBC9 SUMO inh, HCV NS3 hel inh)
Cc1ccnc(SCC(=O)N2CCc3ccccc32)n1	EBNA-1 inh 32.2 | EBNA-1 confirm inactive | ZTA counter trip inactive
NC(=O)c1cccc(NC(=O)Nc2ccc(Cl)cc2)c1	EBNA-1 inh 38 | EBNA-1 confirm inactive | ZTA counter trip inactive
COc1ccc2nc(NC(=O)CSc3ccccc3)sc2c1	none
CCOCCCn1c(SCC(=O)NCc2ccco2)nc2c(sc3ccccc32)c1=O	EBNA-1 inh 30 | EBNA-1 confirm inactive | ZTA counter trip inactive
NC(=O)c1ccc(NC(=O)COC(=O)/C=C/c2ccc3c(c2)OCO3)cc1	EBNA-1 inh 32 | EBNA-1 confirm inactive | ZTA counter trip inactive
